pIC50, pKi: −log10 of the molar value.
Tests used:
[1] = target: T1, Sucrase-isomaltase, intestinal (Rattus norvegicus, UniProt P23739); assay: Inhibition of rat small intestinal isomaltase after 30 mins by glucose-oxidase method
In short: (§1)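 Enzyme source was rat small-intestinal brush border membrane vesicles suspended in 0.1 M maleate buffer, pH 6.0. Substrate solutions, prior to mixing, were maltose 74 mM (maltase), sucrose 74 mM (sucrase) and isomaltose 7.4 mM (isomaltase). Substrate, inhibitor and enzyme were incubated at 37 °C for 30 min, then stopped by 2 min boiling. Released glucose was measured by glucose oxidase. Final DMSO was 2.5%.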

[2] = target: T1, Sucrase-isomaltase, intestinal; assay: Inhibition of rat small intestinal sucrase after 30 mins by glucose-oxidase method; in short: as §1
[3] = target: T1, Sucrase-isomaltase, intestinal; assay: Competitive inhibition of rat intestinal sucrase
[4] = target: T1, Sucrase-isomaltase, intestinal; assay: Competitive inhibition of rat intestinal isomaltase

T1 sequence (P23739 1-1013 limits assumed): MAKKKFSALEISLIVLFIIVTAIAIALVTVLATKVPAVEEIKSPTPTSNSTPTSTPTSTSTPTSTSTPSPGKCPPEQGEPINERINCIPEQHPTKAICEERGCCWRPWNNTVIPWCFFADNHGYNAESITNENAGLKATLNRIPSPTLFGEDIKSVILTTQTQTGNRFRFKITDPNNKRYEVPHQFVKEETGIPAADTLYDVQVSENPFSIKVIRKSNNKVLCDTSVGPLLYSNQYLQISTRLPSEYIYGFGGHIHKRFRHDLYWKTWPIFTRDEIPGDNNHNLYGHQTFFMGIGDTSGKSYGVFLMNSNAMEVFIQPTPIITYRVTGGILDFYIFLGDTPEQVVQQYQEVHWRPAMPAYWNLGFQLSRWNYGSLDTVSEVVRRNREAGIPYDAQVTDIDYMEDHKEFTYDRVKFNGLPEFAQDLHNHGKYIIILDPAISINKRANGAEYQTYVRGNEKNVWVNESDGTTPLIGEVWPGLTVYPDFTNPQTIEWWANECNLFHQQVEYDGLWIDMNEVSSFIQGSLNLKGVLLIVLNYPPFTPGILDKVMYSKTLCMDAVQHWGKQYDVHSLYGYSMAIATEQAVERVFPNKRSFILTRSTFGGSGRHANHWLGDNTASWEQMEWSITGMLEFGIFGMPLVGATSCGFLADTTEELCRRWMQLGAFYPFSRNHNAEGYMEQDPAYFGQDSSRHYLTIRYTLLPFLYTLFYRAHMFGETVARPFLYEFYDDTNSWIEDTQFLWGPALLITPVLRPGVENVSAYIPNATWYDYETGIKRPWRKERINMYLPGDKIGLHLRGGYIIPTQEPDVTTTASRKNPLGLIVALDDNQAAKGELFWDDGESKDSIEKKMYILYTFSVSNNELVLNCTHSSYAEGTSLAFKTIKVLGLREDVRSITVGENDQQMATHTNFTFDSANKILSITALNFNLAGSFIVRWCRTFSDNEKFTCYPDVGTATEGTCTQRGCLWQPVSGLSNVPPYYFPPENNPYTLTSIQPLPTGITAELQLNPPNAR
T1 sequence (P23739 1014-1841 limits assumed): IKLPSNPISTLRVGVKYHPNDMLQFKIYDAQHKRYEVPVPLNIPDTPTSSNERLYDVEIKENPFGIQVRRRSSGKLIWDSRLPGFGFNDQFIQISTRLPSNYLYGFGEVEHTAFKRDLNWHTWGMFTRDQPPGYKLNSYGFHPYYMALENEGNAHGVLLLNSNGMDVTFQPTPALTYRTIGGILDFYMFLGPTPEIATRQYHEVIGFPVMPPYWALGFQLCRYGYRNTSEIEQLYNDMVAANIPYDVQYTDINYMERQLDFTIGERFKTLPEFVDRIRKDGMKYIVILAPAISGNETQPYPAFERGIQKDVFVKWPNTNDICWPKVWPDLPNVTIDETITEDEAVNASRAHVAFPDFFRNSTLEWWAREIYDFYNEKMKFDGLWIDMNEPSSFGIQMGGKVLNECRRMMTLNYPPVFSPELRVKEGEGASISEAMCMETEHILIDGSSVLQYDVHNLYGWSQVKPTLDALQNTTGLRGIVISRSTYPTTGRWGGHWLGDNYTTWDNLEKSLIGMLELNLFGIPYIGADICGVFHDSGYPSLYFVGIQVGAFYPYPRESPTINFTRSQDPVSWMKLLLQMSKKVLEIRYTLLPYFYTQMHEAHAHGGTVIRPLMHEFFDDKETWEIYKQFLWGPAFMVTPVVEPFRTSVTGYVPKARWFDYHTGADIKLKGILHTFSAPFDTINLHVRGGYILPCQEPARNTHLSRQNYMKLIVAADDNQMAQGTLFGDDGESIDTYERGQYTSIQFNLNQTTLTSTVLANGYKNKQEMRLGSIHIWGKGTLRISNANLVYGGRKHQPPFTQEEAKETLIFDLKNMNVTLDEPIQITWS

SMILES	pIC50 [1]	pIC50 [2]	pKi [3]	pKi [4]
CCCCCCCCCCCCCO[C@@H](CO)[C@H](O)C[S+]1C[C@@H](O)[C@H](O)[C@H]1CO (single isomer, unassigned)	6.02	5.89	–	–
OC[C@H](OCc1ccccc1)[C@H](O)C[S+]1C[C@@H](O)[C@H](O)[C@H]1CO (single isomer, unassigned)	–	6.49	–	–
O=S(=O)([O-])O[C@@H](CO)[C@H](O)C[S@+]1C[C@@H](O)[C@H](O)[C@H]1CO [SALACINOL]	–	–	6.02	5.85

The remaining compounds from weak to strong by pIC50 [2], led by results:

pIC50 [1]	pIC50 [2]	pKi [3]	pKi [4]	SMILES
6.41	6.34	–	–	CO[C@@H](CO)[C@H](O)C[S+]1C[C@@H](O)[C@H](O)[C@H]1CO (single isomer, unassigned)
6.57	6.92	–	–	CCO[C@@H](CO)[C@H](O)C[S+]1C[C@@H](O)[C@H](O)[C@H]1CO (single isomer, unassigned)
